Measured values from ChEMBL document CHEMBL4033778, “Species-Selective Pyrimidineamine Inhibitors of Trypanosoma brucei S-Adenosylmethionine Decarboxylase” (J Med Chem, 2018).

Assays:
[1] = molecular target: T1, S-adenosylmethionine decarboxylase proenzyme (Homo sapiens, UniProt P17707); assay: Inhibition of recombinant human N-terminal His6-tagged AdoMetDC expressed in Escherichia coli BL21/DE3 cells at pH 7.2 by RapidFire-MS-based enzyme activity assay
T1 sequence (P17707 whole entry): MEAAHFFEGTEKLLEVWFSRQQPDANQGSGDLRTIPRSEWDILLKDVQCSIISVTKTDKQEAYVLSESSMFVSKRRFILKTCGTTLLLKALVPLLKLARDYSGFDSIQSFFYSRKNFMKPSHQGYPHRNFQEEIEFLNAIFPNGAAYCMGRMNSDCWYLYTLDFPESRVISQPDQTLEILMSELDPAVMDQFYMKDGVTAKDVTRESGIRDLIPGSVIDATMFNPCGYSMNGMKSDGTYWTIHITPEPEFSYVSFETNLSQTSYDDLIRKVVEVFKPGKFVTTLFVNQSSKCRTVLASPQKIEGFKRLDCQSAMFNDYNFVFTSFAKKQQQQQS

[2] = Inhibition of recombinant Trypanosoma brucei N-terminal His6-tagged AdoMetDC/prozyme hetrodimer expressed in Escherichia coli BL21/DE3 cells at pH 7.2 by RapidFire-MS-based enzyme activity assay
Trypanosoma brucei = assay: Inhibition of recombinant Trypanosoma brucei N-terminal His6-tagged AdoMetDC/prozyme hetrodimer expressed in Escherichia coli BL21/DE3 cells at 180 uM at pH 7.2 by RapidFire-MS-based enzyme activity assay
In short: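 Steady-state decarboxylation of S-adenosyl-L-methionine by purified TbAdoMetDC/prozyme at pH 7.2; decarboxylated AdoMet product read by RapidFire–MS. Inhibitor added from DMSO to 2% final DMSO. Percent inhibition reported at the top tested concentration when mean inhibition stayed below 50%; triplicate.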

[3] = molecular target: T2, S-adenosylmethionine decarboxylase proenzyme (Homo sapiens) (UniProt P17707); assay: Inhibition of recombinant human N-terminal His6-tagged AdoMetDC expressed in Escherichia coli BL21/DE3 cells at 180 uM at pH 7.2 by RapidFire-MS-based enzyme activity assay
T2 sequence (whole entry): T1 sequence (P17707 whole entry)

Row | SMILES | IC50 [1] [µM] | IC50 [2] [µM] | inhibition (Trypanosoma brucei) [%] | inhibition [3] [%]
1 | Cc1cc(Nc2cc(Cl)cc(-c3ccc(F)cc3)c2)nc(N)n1 | > 21 | 1.1 |  | 
2 | Cc1cc(Nc2cc(Cl)c(Oc3ccccc3)c(Cl)c2)nc(N)n1 | > 180 |  | 38 | 
3 | Cc1cc(Nc2cc(Cl)cc(Cl)c2)nc(N(C)C)n1 | > 180 | > 180 |  | 
4 | Cc1cc(Nc2cc(S(C)(=O)=O)cc(S(C)(=O)=O)c2)nc(N)n1 |  | 1.5 |  | 39
5 | Cc1cc(Nc2cccc(Cl)c2)nc(N)n1 | > 180 |  | 35 | 
6 | Nc1cccc(Nc2cc(Cl)cc(Cl)c2)n1 | > 180 | > 180 |  | 
7 | Cc1cc(Nc2cc(Cl)cc(-c3ccc(Cl)c(C(F)(F)F)c3)c2)nc(N)n1 | > 180 | 53 |  | 
8 | Cc1cc(NCc2cc(Cl)cc(Cl)c2)nc(N)n1 | > 180 | 139 |  | 
9 | Cc1cc(Nc2cc(Cl)cc(C#N)c2)nc(N)n1 |  | 3.9 |  | 29
10 | Cc1cc(Nc2cc(Cl)cc(S(F)(F)(F)(F)F)c2)nc(N)n1 | > 180 | 16 |  | 
11 | Cc1cc(Nc2ccccc2Br)nc(N)n1 | > 180 | > 180 |  | 
12 | COc1ccc(-c2cc(Cl)cc(Nc3cc(C)nc(N)n3)c2)cc1 | > 180 | 2.3 |  | 
13 | Cc1cc(Nc2cc(C(=O)O)cc(C(=O)O)c2)nc(N)n1 | > 180 | > 180 |  | 
14 | Cc1cc(Nc2cc(Cl)c(O)c(Cl)c2)nc(N)n1 | > 180 |  | 33 | 
15 | Cc1cc(Nc2cc(Cl)cc(-c3ccccc3Cl)c2)nc(N)n1 | > 180 | 26 |  | 
16 | CCc1cc(Nc2cc(C)nc(N)n2)cc(-c2ccc(F)cc2)c1 | > 180 | 2.7 |  | 
17 | Cc1cc(Nc2cc(Br)cc(OCC(C)C)c2)nc(N)n1 | > 180 | 11 |  | 
18 | Cc1cc(Nc2cc(-c3ccccc3)cc(-c3ccccc3)c2)nc(N)n1 | > 180 | > 180 |  | 
19 | COC(=O)c1cc(Nc2cc(C)nc(N)n2)cc(C(=O)OC)c1 | > 180 |  | 40 | 
20 | Cc1cc(Nc2cccc(F)c2)nc(N)n1 | > 180 | > 180 |  | 
21 | Cc1cc(Nc2cc(Cl)c(N(C)C)c(Cl)c2)nc(N)n1 | > 180 | > 180 |  | 
22 | Cc1cc(Nc2cc(Cl)cc(-c3ccc(Cl)cc3)c2)nc(N)n1 | > 63 | 1.7 |  | 

Row | SMILES | IC50 [1] [µM] | IC50 [2] [µM] | inhibition (Trypanosoma brucei) [%] | inhibition [3] [%]
23 | Cc1cc(Nc2cc(Cl)c(N3CCOCC3)c(Cl)c2)nc(N)n1 | > 180 | > 180 |  | 
24 | Cc1cc(Nc2ccc(C(F)(F)F)cc2)nc(N)n1 | > 180 | > 180 |  | 
25 | Cc1cc(Nc2cc(Cl)c(F)c(Cl)c2F)nc(N)n1 | > 63 | 2.2 |  | 
26 | CSc1cccc(Nc2cc(C)nc(N)n2)c1 |  | 149 |  | 23
27 | Cc1cc(Nc2cc(F)cc(Cl)c2)nc(N)n1 | > 180 | 32 |  | 
28 | Cc1cc(Nc2cc(Cl)c(N3CCCCC3)c(Cl)c2)nc(N)n1 | > 180 | > 180 |  | 
29 | CCOc1cc(Br)cc(Nc2cc(C)nc(N)n2)c1 |  | 6 |  | 36
30 | Cc1nc(N)nc(Nc2cc(Cl)cc(Cl)c2)c1C |  | 4.8 |  | 25
31 | Cc1cc(Nc2cc(Cl)c(C)c(Cl)c2)nc(N)n1 | > 63 | 20 |  | 
32 | Cc1cc(Nc2cc(Cl)cc(-c3cccc(Cl)c3)c2)nc(N)n1 | > 180 | 81 |  | 
33 | Cc1cc(Nc2cc(Cl)cc(-c3cc4ccccc4c4ccccc34)c2)nc(N)n1 | > 180 | > 180 |  | 
34 | Cc1cc(Nc2cc(Cl)cc(-c3cc4ccccc4s3)c2)nc(N)n1 | > 180 | 41 |  | 
35 | Cc1cc(Nc2cc(Cl)cc(-c3ccc4c(c3)OCO4)c2)nc(N)n1 | > 21 | 6.2 |  | 
36 | Cc1ccc(-c2cc(Cl)cc(Nc3cc(C)nc(N)n3)c2)cc1 | > 63 | 4.6 |  | 
37 | Nc1nc(Nc2cc(Cl)cc(Cl)c2)cc(C(F)(F)F)n1 | > 180 | > 180 |  | 
38 | Cc1cc(Nc2cc(Cl)cc(-c3ccc(Cl)c(Cl)c3)c2)nc(N)n1 | > 180 | 102 |  | 
39 | Cc1cc(Nc2ccc(C(C)C)cc2)nc(N)n1 | > 180 | > 180 |  | 
40 | Cc1cc(Nc2cc(Cl)cc(-c3ccc(-c4ccccc4)cc3)c2)nc(N)n1 | > 180 | 167 |  | 
41 | Cc1cc(C)cc(Nc2cc(C)nc(N)n2)c1 | > 180 | 141 |  | 
42 | Cc1cc(Nc2cc(Cl)cc(-c3cncnc3)c2)nc(N)n1 | > 180 | > 180 |  | 
43 | Cc1cc(Nc2cc(Cl)cc(-c3ccc(O)cc3)c2)nc(N)n1 | > 180 | 143 |  | 
44 | Cc1cc(Nc2cc(Cl)cc(Cl)c2)cc(N)n1 | > 180 | 15 |  | 

Row | SMILES | IC50 [1] [µM] | IC50 [2] [µM] | inhibition (Trypanosoma brucei) [%] | inhibition [3] [%]
45 | Nc1nc(Nc2cc(Cl)cc(Cl)c2)cc(N2CCOCC2)n1 | > 180 | > 180 |  | 
46 | Cc1cc(Nc2cc(Cl)cc(-c3ccc(N(C)C)cc3)c2)nc(N)n1 | > 180 |  | 34 | 
47 | Nc1nc2c(c(Nc3cc(Cl)cc(Cl)c3)n1)CCC2 | > 21 | 12 |  | 
48 | Cc1cc(Nc2cc(Cl)c(OC(F)F)c(Cl)c2)nc(N)n1 | > 63 | > 63 |  | 
49 | Cc1cc(Nc2cc(Cl)cc(-c3ccc(C#N)cc3)c2)nc(N)n1 | > 7 | 7.6 |  | 
50 | Cc1nc(N)cc(Nc2cc(Cl)cc(Br)c2)n1 | > 180 |  | 24 | 
51 | Cc1cc(Nc2cc(F)cc(F)c2)nc(N)n1 | > 180 | 180 |  | 
52 | Cc1cc(Nc2cc(Cl)cc(-c3ccc4nonc4c3)c2)nc(N)n1 | > 180 | 27 |  | 
53 | Cc1cc(Nc2cc(Br)cc(S(F)(F)(F)(F)F)c2)nc(N)n1 | > 180 | 8.7 |  | 
54 | Cc1cc(Nc2cc(Cl)cc(Br)c2)nc(N)n1 |  | 2.2 |  | 33
55 | Cc1cc(Nc2ccc(Cl)cc2C)nc(N)n1 | > 180 | > 180 |  | 
56 | Cc1cc(N(C)c2cc(Cl)cc(Cl)c2)nc(N)n1 | > 180 | 81 |  | 
57 | Cc1cc(Nc2cc(Cl)c(Cl)c(Cl)c2)nc(N)n1 | > 63 | 11 |  | 
58 | Cc1cc(NCCc2cc(Cl)cc(Cl)c2)nc(N)n1 |  | 28 |  | 29
59 | Cc1cc(Nc2cc(Br)c(F)c(Br)c2)nc(N)n1 |  | 1.6 |  | 43
60 | CNc1nc(C)cc(Nc2cc(Cl)cc(Cl)c2)n1 | > 63 | > 63 |  | 
61 | Cc1cc(Nc2cccc(Br)c2)nc(N)n1 | > 180 |  | 41 | 
62 | Cc1cc(Nc2cc(C(C)(C)C)cc(C(C)(C)C)c2)nc(N)n1 | > 63 | > 63 |  | 
63 | Cc1cc(Nc2cc(C(=O)Nc3cc(Cl)cc(Cl)c3)cc(C(=O)Nc3cc(Cl)cc(Cl)c3)c2)nc(N)n1 | > 180 | > 180 |  | 
64 | COc1cc(Nc2cc(C)nc(N)n2)cc(OC)c1 |  | 17 |  | 21
65 | Cc1cc(Nc2ccccc2C)nc(N)n1 | > 180 | > 180 |  | 
66 | Cc1cc(Nc2cc(Cl)cc(-c3ccsc3)c2)nc(N)n1 |  | 26 |  | 30

Row | SMILES | IC50 [1] [µM] | IC50 [2] [µM] | inhibition (Trypanosoma brucei) [%] | inhibition [3] [%]
67 | Nc1ccnc(Nc2cc(Cl)cc(Cl)c2)c1 | > 180 | > 180 |  | 
68 | CCc1cc(Nc2cc(Cl)cc(Cl)c2)nc(N)n1 |  | 3 |  | 36
69 | Cc1cc(Nc2ccc(-c3cc(Cl)cc(Cl)c3)cc2)nc(N)n1 | > 180 | > 180 |  | 
70 | Cc1cc(N)cc(Nc2cc(Cl)cc(Cl)c2)n1 | > 180 |  | 24 | 
71 | Cc1cc(Nc2cc(Cl)cc(-c3ccc(C(F)(F)F)cc3)c2)nc(N)n1 | > 21 | 4.7 |  | 
72 | Nc1cc(Nc2cc(Cl)cc(Cl)c2)ccn1 | > 180 | 22 |  | 
73 | CC(C)c1cc(Nc2cc(Cl)cc(Cl)c2)nc(N)n1 | > 180 | 12 |  | 
74 | Cc1cc(Nc2cc(Cl)cc(-c3cnn(C)c3)c2)nc(N)n1 | > 180 | 164 |  | 
75 | Cc1cc(Nc2cc(Cl)cc(-c3ccc4ccccc4c3)c2)nc(N)n1 | > 180 | 57 |  | 
76 | CCc1ccc(Nc2cc(C)nc(N)n2)cc1 | > 180 | > 180 |  | 
77 | CCCCOc1cc(Br)cc(Nc2cc(C)nc(N)n2)c1 | > 180 | 4.5 |  | 
78 | Cc1cc(Nc2ccccc2)nc(N)n1 | > 180 | > 180 |  | 
79 | Cc1cc(Sc2cc(Cl)cc(Cl)c2)nc(N)n1 | > 180 | > 180 |  | 
80 | Cc1cc(Nc2cccc(S(F)(F)(F)(F)F)c2)nc(N)n1 | > 180 |  | 23 | 
81 | CCc1cc(Br)cc(Nc2cc(C)nc(N)n2)c1 | > 180 | 7.6 |  | 
82 | Nc1cnccc1Nc1cc(Cl)cc(Cl)c1 | > 180 |  | 21 | 
83 | Cc1cc(Nc2cc(Cl)cc(-c3cc(C(F)(F)F)cc(C(F)(F)F)c3)c2)nc(N)n1 | > 180 | 28 |  | 
84 | CSc1ccccc1Nc1cc(C)nc(N)n1 | > 180 | > 180 |  | 
85 | Cc1cc(Nc2cc(Cl)cc(C(F)(F)F)c2)nc(N)n1 |  | 3.9 |  | 39
86 | Cc1cc(Nc2cc(C(F)(F)F)cc(C(F)(F)F)c2)nc(N)n1 | > 180 | 11 |  | 
